How the values were obtained:
Mu-type opioid receptor [1] = molecular target: T1, Mu-type opioid receptor (Homo sapiens, UniProt P35372); experiment: Displacement of [3H]DAMGO from human MOR expressed in HEK cells by radioligand binding assay; assay type: cell-based
[2] = molecular target: 5-hydroxytryptamine receptor 7 (Homo sapiens, UniProt P34969); experiment: Displacement of [3H]LSD from human 5-HT7A receptor expressed in HEK cells by radioligand binding assay relative to control; assay type: cell-based
[3] = molecular target: 5-hydroxytryptamine receptor 6 (Homo sapiens, UniProt P50406); experiment: Displacement of [3H]LSD from human 5-HT6 receptor expressed in HEK cells by radioligand binding assay relative to control; assay type: cell-based; parameters: concentration or dose not given beside the values; details: concentration not given here
[4] = molecular target: T2, 5-hydroxytryptamine receptor 2C (Homo sapiens) (UniProt P28335); experiment: Displacement of [3H]Mesulergine from human 5-HT2C receptor expressed in HEK293FlpIN cells by radioligand binding assay relative to control; assay type: cell-based; parameters: concentration or dose not given beside the values; details: concentration not given here
T2 sequence (whole entry): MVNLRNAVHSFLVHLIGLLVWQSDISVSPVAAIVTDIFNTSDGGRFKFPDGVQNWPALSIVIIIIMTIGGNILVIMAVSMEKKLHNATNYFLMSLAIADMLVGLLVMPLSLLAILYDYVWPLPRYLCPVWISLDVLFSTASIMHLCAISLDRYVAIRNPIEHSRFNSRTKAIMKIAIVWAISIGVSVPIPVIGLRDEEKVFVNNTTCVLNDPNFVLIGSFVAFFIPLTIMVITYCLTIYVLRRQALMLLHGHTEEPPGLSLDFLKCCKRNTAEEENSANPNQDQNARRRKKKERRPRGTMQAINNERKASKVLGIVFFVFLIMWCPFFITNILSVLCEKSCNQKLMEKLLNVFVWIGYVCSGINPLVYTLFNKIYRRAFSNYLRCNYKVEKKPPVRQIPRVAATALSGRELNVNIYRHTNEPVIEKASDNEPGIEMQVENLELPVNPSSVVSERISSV

Mu-type opioid receptor [5] = molecular target: T1, Mu-type opioid receptor; experiment: Displacement of [3H]DAMGO from human MOR expressed in HEK cells by radioligand binding assay relative to control; assay type: cell-based; parameters: concentration or dose not given beside the values; details: concentration not given here
NIH3T3 = experiment: Cytotoxicity against mouse NIH/3T3 cells assessed as reduction in cell viability after 24 hrs by MTT assay; assay type: cell-based; details: NIH3T3, 24 h
Outline: (§1)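 Cells exposed to compounds; viability read at 24, 48 and 72 h. Every experiment run in triplicate.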

[6] = molecular target: T3, Sodium-dependent noradrenaline transporter (Homo sapiens, UniProt P23975); experiment: Displacement of [3H]Nisoxetine from human NET expressed in HEK cells by radioligand binding assay relative to control; assay type: cell-based
MDA-MB-231 = experiment: Cytotoxicity against human MDA-MB-231 cells assessed as reduction in cell viability after 24 hrs by MTT assay; assay type: functional, cell-based; details: MDA-MB-231, 24 h; outline: as §1
[7] = system: Lewis lung carcinoma cell line; experiment: Cytotoxicity against mouse LLC cells harboring […] assessed as reduction in cell viability after 48 hrs by MTT assay; assay type: functional, cell-based; outline: as §1
[8] = molecular target: Sodium-dependent serotonin transporter (Homo sapiens, UniProt P31645); experiment: Displacement of [3H]Citalopram from human SERT expressed in HEK cells by radioligand binding assay relative to control; assay type: cell-based
[9] = molecular target: T4, 5-hydroxytryptamine receptor 2C (Homo sapiens, UniProt P28335); experiment: Displacement of [3H]Mesulergine from human 5-HT2C receptor expressed in HEK293FlpIN cells by radioligand binding assay; assay type: cell-based
T4 sequence (P28335 whole entry): T2 sequence (whole entry)

D(2) dopamine receptor = D(2) dopamine receptor (Homo sapiens, UniProt P14416); experiment: Displacement of [3H]N-methylspiperone from human dopamine D2 receptor expressed in stable fibroblast cells by radioligand binding assay; assay type: cell-based
[10] = molecular target: T5, Delta-type opioid receptor (Homo sapiens, UniProt P41143); experiment: Displacement of [3H]DADLE from human DOR expressed in HEK cells by radioligand binding assay; assay type: cell-based
D(1B) dopamine receptor = D(1B) dopamine receptor (Homo sapiens, UniProt P21918); experiment: Displacement of [3H]SCH23390 from human dopamine D5 receptor expressed in HEK293T cells by radioligand binding assay; assay type: cell-based
[11] = molecular target: T6, 5-hydroxytryptamine receptor 1A (Homo sapiens, UniProt P08908); experiment: Displacement of [3H]-Way100635 from human 5HT1A receptor expressed in stable CHO cell membranes by radioligand binding assay
T6 sequence (P08908 whole entry): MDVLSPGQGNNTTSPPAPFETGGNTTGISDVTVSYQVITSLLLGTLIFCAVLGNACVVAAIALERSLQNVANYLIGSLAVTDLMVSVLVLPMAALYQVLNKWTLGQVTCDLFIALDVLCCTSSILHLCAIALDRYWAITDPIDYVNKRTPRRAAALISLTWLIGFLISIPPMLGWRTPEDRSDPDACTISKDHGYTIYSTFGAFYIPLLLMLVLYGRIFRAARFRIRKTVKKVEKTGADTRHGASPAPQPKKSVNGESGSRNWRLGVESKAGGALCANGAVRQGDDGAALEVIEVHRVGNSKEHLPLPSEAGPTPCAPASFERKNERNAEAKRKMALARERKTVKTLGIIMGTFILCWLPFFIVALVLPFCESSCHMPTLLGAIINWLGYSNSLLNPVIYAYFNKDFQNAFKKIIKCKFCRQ

[12] = molecular target: T7, 5-hydroxytryptamine receptor 2A (Homo sapiens, UniProt P28223); experiment: Displacement of [3H]Ketanserin from 5-HT2A receptor (unknown origin) by radioligand binding assay relative to control; parameters: concentration or dose not given beside the values; details: concentration not given here
[13] = molecular target: T8, Sodium-dependent dopamine transporter (Homo sapiens, UniProt Q01959); experiment: Displacement of [3H]WIN35428 from human DAT expressed in HEK cells by radioligand binding assay; assay type: cell-based
Histamine H2 receptor [14] = molecular target: T9, Histamine H2 receptor (Homo sapiens, UniProt P25021); experiment: Displacement of [3H]Cimetidine from human H2 receptor expressed in HEK cells by radioligand binding assay; assay type: cell-based
[15] = molecular target: T8, Sodium-dependent dopamine transporter; experiment: Displacement of [3H]WIN35428 from human DAT expressed in HEK cells by radioligand binding assay relative to control; assay type: cell-based
[16] = molecular target: T3, Sodium-dependent noradrenaline transporter; experiment: Displacement of [3H]Nisoxetine from human NET expressed in HEK cells by radioligand binding assay; assay type: cell-based
[17] = molecular target: T5, Delta-type opioid receptor; experiment: Displacement of [3H]DADLE from human DOR expressed in HEK cells by radioligand binding assay relative to control; assay type: cell-based; parameters: concentration or dose not given beside the values; details: concentration not given here
[18] = molecular target: T7, 5-hydroxytryptamine receptor 2A; experiment: Displacement of [3H]Ketanserin from 5-HT2A receptor (unknown origin) by radioligand binding assay
D(1A) dopamine receptor = D(1A) dopamine receptor (Homo sapiens, UniProt P21728); experiment: Displacement of [3H]SCH23390 from human dopamine D1 receptor expressed in HEK293T cells by radioligand binding assay; assay type: cell-based
D(3) dopamine receptor = D(3) dopamine receptor (Homo sapiens, UniProt P35462); experiment: Displacement of [3H]N-methylspiperone from human dopamine D3 receptor expressed in HEK293T cells by radioligand binding assay relative to control; assay type: cell-based; parameters: concentration or dose not given beside the values; details: concentration not given here
Histamine H2 receptor [19] = molecular target: T9, Histamine H2 receptor; experiment: Displacement of [3H]Cimetidine from human H2 receptor expressed in HEK cells by radioligand binding assay relative to control; assay type: cell-based; parameters: concentration or dose not given beside the values; details: concentration not given here
[20] = system: Lewis lung carcinoma cell line; experiment: Cytotoxicity against mouse LLC cells harboring […] assessed as reduction in cell viability after 72 hrs by MTT assay; assay type: functional, cell-based; outline: as §1
[21] = molecular target: 5-hydroxytryptamine receptor 2B (Homo sapiens, UniProt P41595); experiment: Displacement of [3H]LSD from human 5-HT2B receptor expressed in HEK cells by radioligand binding assay; assay type: cell-based
[22] = molecular target: 5-hydroxytryptamine receptor 5A (Homo sapiens, UniProt P47898); experiment: Displacement of [3H]LSD from human 5-HT5A receptor expressed in Flp-In CHO cells by radioligand binding assay relative to control; assay type: cell-based; parameters: concentration or dose not given beside the values; details: concentration not given here

T7 sequence (P28223 whole entry): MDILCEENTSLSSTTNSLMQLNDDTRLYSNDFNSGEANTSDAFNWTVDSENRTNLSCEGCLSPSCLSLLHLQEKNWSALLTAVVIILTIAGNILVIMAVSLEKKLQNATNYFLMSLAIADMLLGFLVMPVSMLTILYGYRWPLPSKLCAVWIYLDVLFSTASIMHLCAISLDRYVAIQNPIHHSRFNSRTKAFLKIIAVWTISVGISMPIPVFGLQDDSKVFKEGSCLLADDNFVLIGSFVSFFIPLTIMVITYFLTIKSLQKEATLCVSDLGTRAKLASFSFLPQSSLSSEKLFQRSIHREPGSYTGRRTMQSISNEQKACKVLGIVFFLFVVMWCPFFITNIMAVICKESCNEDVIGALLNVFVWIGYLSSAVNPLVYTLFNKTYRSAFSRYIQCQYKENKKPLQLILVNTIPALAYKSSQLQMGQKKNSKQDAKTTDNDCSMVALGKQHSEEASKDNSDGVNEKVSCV
T3 sequence (P23975 whole entry): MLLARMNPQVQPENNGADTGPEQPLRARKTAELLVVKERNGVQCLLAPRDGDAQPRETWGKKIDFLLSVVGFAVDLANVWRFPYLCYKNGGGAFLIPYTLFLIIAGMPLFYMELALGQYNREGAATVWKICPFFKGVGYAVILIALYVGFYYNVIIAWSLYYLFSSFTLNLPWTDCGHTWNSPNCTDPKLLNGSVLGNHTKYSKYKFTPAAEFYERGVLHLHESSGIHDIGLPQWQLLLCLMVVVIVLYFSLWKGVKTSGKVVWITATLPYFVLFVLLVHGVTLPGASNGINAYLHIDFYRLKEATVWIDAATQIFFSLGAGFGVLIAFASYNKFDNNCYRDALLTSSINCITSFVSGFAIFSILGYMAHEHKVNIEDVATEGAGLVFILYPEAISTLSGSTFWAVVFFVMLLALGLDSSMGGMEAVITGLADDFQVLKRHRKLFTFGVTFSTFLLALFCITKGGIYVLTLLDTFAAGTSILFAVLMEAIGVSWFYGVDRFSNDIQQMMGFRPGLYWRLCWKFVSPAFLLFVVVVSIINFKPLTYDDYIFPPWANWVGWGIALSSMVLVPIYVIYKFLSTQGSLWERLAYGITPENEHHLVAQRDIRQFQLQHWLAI
Sequence of 5-hydroxytryptamine receptor 6 (P50406 whole entry): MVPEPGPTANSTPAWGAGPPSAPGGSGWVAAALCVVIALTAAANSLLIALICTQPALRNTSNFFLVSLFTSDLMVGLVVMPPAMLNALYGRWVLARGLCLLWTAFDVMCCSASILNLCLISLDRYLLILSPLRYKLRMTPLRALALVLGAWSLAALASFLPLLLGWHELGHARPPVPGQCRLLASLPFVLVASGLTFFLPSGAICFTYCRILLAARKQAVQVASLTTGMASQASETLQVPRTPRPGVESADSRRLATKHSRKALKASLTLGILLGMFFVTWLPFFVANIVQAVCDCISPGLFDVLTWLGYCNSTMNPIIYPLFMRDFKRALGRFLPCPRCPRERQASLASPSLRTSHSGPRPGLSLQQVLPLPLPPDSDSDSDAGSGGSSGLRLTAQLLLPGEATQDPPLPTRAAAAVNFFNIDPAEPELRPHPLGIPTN
T1 sequence (P35372 whole entry): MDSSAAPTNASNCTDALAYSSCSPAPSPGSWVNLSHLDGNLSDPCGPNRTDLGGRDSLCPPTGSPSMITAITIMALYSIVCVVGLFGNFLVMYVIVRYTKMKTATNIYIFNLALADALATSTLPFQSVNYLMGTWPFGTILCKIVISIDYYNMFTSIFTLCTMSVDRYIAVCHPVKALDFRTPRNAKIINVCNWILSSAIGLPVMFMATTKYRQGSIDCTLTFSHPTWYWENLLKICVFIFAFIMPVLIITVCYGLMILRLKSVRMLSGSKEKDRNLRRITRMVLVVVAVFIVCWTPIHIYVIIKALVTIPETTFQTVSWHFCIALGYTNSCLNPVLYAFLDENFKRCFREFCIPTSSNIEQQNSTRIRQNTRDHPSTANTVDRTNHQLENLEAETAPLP
Sequence of D(1A) dopamine receptor (P21728 whole entry): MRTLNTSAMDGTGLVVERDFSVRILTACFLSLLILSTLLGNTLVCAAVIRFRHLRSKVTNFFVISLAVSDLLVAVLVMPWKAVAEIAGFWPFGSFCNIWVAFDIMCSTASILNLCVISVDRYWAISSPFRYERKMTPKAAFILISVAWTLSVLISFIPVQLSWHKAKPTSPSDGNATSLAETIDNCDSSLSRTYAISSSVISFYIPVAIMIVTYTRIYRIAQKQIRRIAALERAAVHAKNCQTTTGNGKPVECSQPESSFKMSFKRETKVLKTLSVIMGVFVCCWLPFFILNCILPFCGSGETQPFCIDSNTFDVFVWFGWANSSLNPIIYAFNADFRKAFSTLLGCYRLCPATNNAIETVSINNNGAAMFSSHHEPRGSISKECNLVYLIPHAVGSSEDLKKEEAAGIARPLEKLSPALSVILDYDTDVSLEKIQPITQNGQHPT
T9 sequence (P25021 whole entry): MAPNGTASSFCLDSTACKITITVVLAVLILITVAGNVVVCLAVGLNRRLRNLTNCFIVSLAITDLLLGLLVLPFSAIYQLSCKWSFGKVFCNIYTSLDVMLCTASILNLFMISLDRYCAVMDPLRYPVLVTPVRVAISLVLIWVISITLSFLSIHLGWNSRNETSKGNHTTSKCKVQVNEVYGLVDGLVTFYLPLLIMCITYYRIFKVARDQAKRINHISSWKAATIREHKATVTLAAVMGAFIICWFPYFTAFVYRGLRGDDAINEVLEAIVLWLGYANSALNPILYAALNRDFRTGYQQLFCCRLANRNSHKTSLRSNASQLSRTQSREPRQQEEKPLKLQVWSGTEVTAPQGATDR
Sequence of D(3) dopamine receptor (P35462 whole entry): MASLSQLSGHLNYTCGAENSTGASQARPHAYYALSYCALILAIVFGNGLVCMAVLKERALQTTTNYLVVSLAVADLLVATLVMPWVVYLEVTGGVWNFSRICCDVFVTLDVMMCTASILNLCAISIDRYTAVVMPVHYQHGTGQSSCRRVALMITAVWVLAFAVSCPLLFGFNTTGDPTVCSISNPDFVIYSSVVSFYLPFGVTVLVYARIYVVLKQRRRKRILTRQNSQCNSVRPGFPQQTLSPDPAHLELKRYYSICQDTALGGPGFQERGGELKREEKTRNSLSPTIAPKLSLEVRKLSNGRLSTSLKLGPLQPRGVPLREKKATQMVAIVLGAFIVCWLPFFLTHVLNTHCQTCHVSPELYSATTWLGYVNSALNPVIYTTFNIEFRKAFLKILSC
Sequence of Sodium-dependent serotonin transporter (P31645 whole entry): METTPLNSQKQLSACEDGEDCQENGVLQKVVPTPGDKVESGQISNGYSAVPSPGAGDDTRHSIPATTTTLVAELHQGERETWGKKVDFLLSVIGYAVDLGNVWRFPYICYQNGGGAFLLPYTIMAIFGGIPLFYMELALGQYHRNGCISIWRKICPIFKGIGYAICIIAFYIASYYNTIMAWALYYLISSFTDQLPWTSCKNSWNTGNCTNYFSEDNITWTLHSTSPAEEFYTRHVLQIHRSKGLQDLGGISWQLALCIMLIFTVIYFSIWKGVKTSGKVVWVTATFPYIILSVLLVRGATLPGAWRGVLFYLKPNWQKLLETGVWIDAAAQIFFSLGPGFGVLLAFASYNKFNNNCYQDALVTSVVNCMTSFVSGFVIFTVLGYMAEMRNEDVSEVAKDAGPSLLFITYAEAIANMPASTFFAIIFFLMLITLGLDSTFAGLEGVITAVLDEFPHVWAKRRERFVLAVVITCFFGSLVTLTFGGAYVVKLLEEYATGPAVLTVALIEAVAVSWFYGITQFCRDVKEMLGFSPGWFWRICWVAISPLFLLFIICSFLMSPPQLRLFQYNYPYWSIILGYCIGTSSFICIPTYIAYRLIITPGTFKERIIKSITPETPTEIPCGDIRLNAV
Sequence of 5-hydroxytryptamine receptor 2B (P41595 whole entry): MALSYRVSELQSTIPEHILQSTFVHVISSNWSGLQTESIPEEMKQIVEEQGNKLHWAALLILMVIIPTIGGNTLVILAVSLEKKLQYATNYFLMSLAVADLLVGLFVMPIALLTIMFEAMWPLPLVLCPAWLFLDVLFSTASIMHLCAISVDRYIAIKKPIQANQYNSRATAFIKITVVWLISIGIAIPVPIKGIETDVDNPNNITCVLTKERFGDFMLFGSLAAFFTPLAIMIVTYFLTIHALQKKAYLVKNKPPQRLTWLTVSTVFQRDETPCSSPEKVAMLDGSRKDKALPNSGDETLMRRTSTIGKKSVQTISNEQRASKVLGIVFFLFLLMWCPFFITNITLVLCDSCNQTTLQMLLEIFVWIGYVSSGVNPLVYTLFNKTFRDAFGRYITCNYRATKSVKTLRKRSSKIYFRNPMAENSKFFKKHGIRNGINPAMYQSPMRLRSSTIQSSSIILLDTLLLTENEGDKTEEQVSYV
T8 sequence (Q01959 whole entry): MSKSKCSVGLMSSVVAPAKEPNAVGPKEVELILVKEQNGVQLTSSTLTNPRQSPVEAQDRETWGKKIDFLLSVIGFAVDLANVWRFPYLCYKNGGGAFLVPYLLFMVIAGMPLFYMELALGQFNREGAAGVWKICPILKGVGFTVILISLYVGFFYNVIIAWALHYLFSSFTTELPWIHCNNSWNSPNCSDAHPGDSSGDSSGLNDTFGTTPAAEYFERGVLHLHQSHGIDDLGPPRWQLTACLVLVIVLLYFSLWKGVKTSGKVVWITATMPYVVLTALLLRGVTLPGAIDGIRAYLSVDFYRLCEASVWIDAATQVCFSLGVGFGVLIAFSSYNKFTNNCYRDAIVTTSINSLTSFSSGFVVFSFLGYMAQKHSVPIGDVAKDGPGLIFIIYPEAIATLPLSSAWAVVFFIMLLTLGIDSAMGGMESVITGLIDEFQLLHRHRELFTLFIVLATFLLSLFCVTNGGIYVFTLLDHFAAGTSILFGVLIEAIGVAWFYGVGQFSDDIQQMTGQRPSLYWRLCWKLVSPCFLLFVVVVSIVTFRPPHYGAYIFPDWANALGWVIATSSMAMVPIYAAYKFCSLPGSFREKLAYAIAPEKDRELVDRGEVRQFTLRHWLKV

Row | Compound | Ki (Mu-type opioid receptor [1]) [nM] | inhibition (INH) [2] [%] | inhibition [3] [%] | inhibition [4] [%] | inhibition (Mu-type opioid receptor [5]) [%] | IC50 (NIH3T3) [nM] | inhibition (INH) [6] [%] | IC50 (MDA-MB-231) [nM] | IC50 [7] [nM] | inhibition (INH) [8] [%] | Ki [9] [nM] | Ki (D(2) dopamine receptor) [nM] | Ki [11] [nM] | inhibition [12] [%] | inhibition [17] [%] | Ki [18] [nM] | inhibition (D(3) dopamine receptor) [%] | IC50 [20] [nM] | Ki ([21]; read-out: Ki) [nM] | inhibition [22] [%] | other results
1 | OC1(c2ccc(Cl)c(C(F)(F)F)c2)CCN(CCCC(c2ccccc2)c2ccccc2)CC1 | 70 | 82.1 | 72.8 | 82.9 | 90.3 | 12200 | 90.6 | 9300 | 6600 | 83.7 | 2130 | 38 | 481 | 94.3 | 82.7 | 1000 | 97.4 | 9200 | 374 |  | Ki ([10]; read-out: Ki): 1530 nM; Ki (D(1B) dopamine receptor): 121 nM; Ki [13]: 121 nM; Ki (Histamine H2 receptor [14]; read-out: Ki): 278 nM; inhibition (INH) [15]: 87.5%; Ki [16]: 518 nM; Ki (D(1A) dopamine receptor): 135 nM; inhibition (Histamine H2 receptor [19]): 89.5%
2 | OC1(c2ccc(Cl)c(C(F)(F)F)c2)CCN(CCCCN(c2ccc(F)cc2)c2ccc(F)cc2)CC1 | 10000 | 57.1 | 68 | 77.5 | 61.5 | 12100 | 88.2 | 11300 | 10600 | 72.7 | 1130 | 550 | 1090 | 92.6 | 68.9 | 6060 | 82.5 | 8200 | 509 | 50 | Ki ([10]; read-out: Ki): 10000 nM; Ki (D(1B) dopamine receptor): 744 nM; Ki [13]: 10000 nM; Ki (Histamine H2 receptor [14]): Not Active; inhibition (INH) [15]: 86.6%; Ki [16]: 458 nM; Ki (D(1A) dopamine receptor): 10000 nM
3 | OC1(c2ccc(Cl)c(C(F)(F)F)c2)CCN(CCCC=C(c2ccc(F)cc2)c2ccc(F)cc2)CC1 | 328 | 78.8 | 54.4 | 77.2 | 90.6 | 37200 |  | 23900 | 12000 |  | 1600 | 317 | 1360 | 91.5 | 74.1 | 1100 | 87.1 | 11200 | 2200 | 21.4 | Ki (Histamine H2 receptor [14]; read-out: Ki): 526 nM; inhibition (Histamine H2 receptor [19]): 82.6%
4 | OC1(c2ccc(Cl)c(C(F)(F)F)c2)CCN(CCCN(c2ccc(F)cc2)c2ccc(F)cc2)CC1 | 902 | 85.9 | 86.4 | 86.7 | 97.4 | 6800 | 97.4 | 6700 | 5700 | 82.5 | 402 | 148 | 1260 | 94.6 | 65.9 | 164 | 94.4 | 4100 | 177 | 67.7 | Ki ([10]; read-out: Ki): 1560 nM; Ki (D(1B) dopamine receptor): 437 nM; Ki [13]: 1190 nM; Ki (Histamine H2 receptor [14]; read-out: Ki): 252 nM; inhibition (INH) [15]: 83.4%; Ki [16]: 902 nM; Ki (D(1A) dopamine receptor): 300 nM; inhibition (Histamine H2 receptor [19]): 98.3%
5 | OC1(c2ccc(Cl)c(C(F)(F)F)c2)CCN(CCCCCc2ccc(F)cc2)CC1 | 536 | 75.9 | 24.7 | 57.7 | 86.2 | 13200 |  | 19400 | 11900 |  | 2550 | 460 | 901 | 68.5 |  | 889 | 77.8 | 8200 to 9800 |  | 16.4 | Ki [10]: Not Active; Ki (Histamine H2 receptor [14]; read-out: Ki): 401 nM; inhibition (Histamine H2 receptor [19]): 69.2%; Ki [21]: Not Active
6 | OC1(c2ccc(Cl)c(C(F)(F)F)c2)CCN(CCCC(c2ccc(F)cc2)c2ccc(F)cc2)CC1 [PENFLURIDOL] | 867 | 98.4 | 96 | 95.3 | 87 | 6030 | 86.2 | 6100 | 4200 | 92.7 | 881 | 159 | 356 | 95.2 | 89.1 | 361 | 98.2 | 4300 | 184 | 95 | Ki ([10]; read-out: Ki): 1710 nM; Ki (D(1B) dopamine receptor): 125 nM; Ki [13]: 1710 nM; inhibition (INH) [15]: 89.1%; Ki [16]: 588 nM; Ki (D(1A) dopamine receptor): 147 nM; inhibition (Histamine H2 receptor [19]): 98.4%
7 | COc1ccc(N(CCCCN2CCC(O)(c3ccc(Cl)c(C(F)(F)F)c3)CC2)c2ccc(OC)cc2)cc1 | 8250 | 55.2 | 50 | 72.6 | 76.8 | 8700 | 86.4 | 8100 | 4000 | 94 | 740 | 417 | 10000 | 94.1 | 77.6 | 900 | 65.1 | 2700 to 6100 | 729 | 50 | Ki ([10]; read-out: Ki): 10000 nM; Ki (D(1B) dopamine receptor): 623 nM; Ki [13]: 622 nM; Ki (Histamine H2 receptor [14]): Not Active; inhibition (INH) [15]: 91.3%; Ki [16]: 1440 nM; Ki (D(1A) dopamine receptor): 10000 nM
